pEC50: −log10 of the molar value.
Tests used:
Syrian golden hamster [1] = test: Inhibition of glucose level in Syrian golden hamster at 300 umol/kg after 10 days; type: functional; details: Mesocricetus auratus, 240 h
Syrian golden hamster [2] = test: Inhibition of glycerol level in Syrian golden hamster at 300 umol/kg after 10 days; type: functional; details: Mesocricetus auratus, 240 h
[3] = target: T1, Peroxisome proliferator-activated receptor delta (Homo sapiens) (UniProt Q03181); test: Inhibition of PPARdelta at 3 uM
T1 sequence (whole entry): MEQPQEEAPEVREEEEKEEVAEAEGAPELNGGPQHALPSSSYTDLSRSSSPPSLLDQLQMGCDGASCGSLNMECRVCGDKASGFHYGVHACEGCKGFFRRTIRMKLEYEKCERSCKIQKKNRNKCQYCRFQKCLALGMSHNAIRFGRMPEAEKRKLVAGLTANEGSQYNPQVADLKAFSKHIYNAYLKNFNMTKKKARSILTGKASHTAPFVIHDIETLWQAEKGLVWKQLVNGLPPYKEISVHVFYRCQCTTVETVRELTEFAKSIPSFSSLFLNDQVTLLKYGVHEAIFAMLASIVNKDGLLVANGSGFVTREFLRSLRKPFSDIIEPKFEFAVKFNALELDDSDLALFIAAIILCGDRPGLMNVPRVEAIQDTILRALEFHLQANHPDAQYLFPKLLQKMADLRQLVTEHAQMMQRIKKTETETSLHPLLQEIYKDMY

Syrian golden hamster [4] = test: Inhibition of cholesterol level in Syrian golden hamster at 300 umol/kg after 10 days; type: functional; details: Mesocricetus auratus, 240 h
Rattus norvegicus [5] = test: Antidiabetic activity in glucose loaded albino Sprague-Dawley rat model assessed as decrease in blood glucose level at 100 mg/kg, po; type: functional
Method in brief: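 Rats in groups of five were bled at baseline, then gavaged with test sample at 100 mg/kg. A glucose load of 2 g/kg was given 30 min later. Blood was collected at 30, 60, 90 and 120 min.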

Rattus norvegicus [6] = test: Inhibition of cholesterol level in triton treated Charles Foster rat at 100 mg/kg, po; type: functional
Method in brief: (§1)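 Male Charles Foster rats (200–225 g) were used, six per group. They received Triton WR-1339 200 mg/kg i.p. together with oral compound at 100 mg/kg in 2% aqueous gum acacia, over 18 h; vehicle controls were included. Rats were then fasted overnight and bled retro-orbitally. Serum total cholesterol, phospholipids and triglyceride were assayed.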

[7] = target: T2, Peroxisome proliferator-activated receptor gamma (Homo sapiens, UniProt P37231); test: Binding affinity at PPARgamma
T2 sequence (P37231 whole entry): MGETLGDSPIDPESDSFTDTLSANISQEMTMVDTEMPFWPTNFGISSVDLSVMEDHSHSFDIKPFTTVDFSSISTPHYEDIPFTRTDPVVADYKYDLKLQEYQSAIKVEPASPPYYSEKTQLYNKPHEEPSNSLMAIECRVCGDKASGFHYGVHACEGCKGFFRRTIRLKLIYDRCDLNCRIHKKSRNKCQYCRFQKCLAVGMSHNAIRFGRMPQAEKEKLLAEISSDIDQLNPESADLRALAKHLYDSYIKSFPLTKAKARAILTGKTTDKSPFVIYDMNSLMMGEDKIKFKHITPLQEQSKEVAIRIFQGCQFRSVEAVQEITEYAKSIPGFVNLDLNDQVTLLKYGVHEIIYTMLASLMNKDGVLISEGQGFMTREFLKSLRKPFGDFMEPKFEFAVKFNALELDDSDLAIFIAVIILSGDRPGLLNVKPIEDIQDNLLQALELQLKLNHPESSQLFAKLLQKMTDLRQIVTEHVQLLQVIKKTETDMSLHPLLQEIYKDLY

Mus musculus [8] = test: Antidiabetic activity in db/db mouse at 100 mg/kg after 5 hrs on day 3; type: functional
Syrian golden hamster [9] = test: Inhibition of triglyceride level in Syrian golden hamster at 300 umol/kg after 10 days; type: functional; details: Mesocricetus auratus, 240 h
Rattus norvegicus [10] = test: Antidiabetic activity in streptozotocin-induced diabetic albino Sprague-Dawley rat model assessed as decrease in blood glucose level at 100 mg/kg, po; type: functional
Method in brief: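 Overnight-fasted rats received streptozotocin 60 mg/kg i.p. in 100 mM citrate buffer, pH 4.5. After 48 h, animals with glucometer glucose of 200–400 mg/dl were grouped (n=6). Sample in 1% gum acacia was given orally at 100 mg/kg; controls received vehicle.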

Rattus norvegicus [11] = test: Antidiabetic activity in sucrose loaded albino Sprague-Dawley rat model assessed as decrease in blood glucose level at 100 mg/kg, po; type: functional
Method in brief: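 Male Sprague–Dawley rats were fasted overnight and used in groups of five. Baseline blood was taken, then test sample was gavaged at 100 mg/kg. A sucrose load of […] followed 30 min later.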

Syrian golden hamster [12] = test: Inhibition of HDL level in Syrian golden hamster at 300 umol/kg after 10 days; type: functional; details: Mesocricetus auratus, 240 h
Rattus norvegicus [13] = test: Inhibition of triglyceride level in triton treated Charles Foster rat at 100 mg/kg, po; type: functional; method in brief: as §1
[14] = target: T3, Peroxisome proliferator-activated receptor alpha (Homo sapiens) (UniProt Q07869); test: Inhibition of PPARalpha at 50 uM
T3 sequence (whole entry): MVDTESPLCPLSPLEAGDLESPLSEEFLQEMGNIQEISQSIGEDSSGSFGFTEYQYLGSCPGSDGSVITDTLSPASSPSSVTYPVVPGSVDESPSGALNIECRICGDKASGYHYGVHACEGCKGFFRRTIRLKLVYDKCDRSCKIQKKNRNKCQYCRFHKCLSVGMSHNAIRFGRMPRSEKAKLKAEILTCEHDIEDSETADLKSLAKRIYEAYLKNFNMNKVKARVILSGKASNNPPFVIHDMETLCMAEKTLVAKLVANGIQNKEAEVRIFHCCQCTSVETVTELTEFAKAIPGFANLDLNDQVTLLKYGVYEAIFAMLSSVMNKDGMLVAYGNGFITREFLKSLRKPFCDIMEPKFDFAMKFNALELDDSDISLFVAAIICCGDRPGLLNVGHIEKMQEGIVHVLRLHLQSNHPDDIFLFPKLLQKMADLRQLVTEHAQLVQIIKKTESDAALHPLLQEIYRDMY

Mus musculus [15] = test: Antidiabetic activity in db/db mouse at 100 mg/kg after 24 hrs on day 3; type: functional
Rattus norvegicus [16] = test: Antidiabetic activity in sucrose challenged streptozotocin-induced diabetic albino Sprague-Dawley rat model assessed as decrease in blood glucose level at 100 mg/kg, po; type: functional
Method in brief: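 Diabetes was induced in overnight-fasted rats with streptozotocin 60 mg/kg i.p. in 100 mM citrate buffer, pH 4.5. Rats with glucose of 150–250 mg/dl at 48 h were selected. A sucrose load of 2.5 g/kg was given 30 min after oral dosing. Glucose was measured at 30–300 min and 24 h. Food was withheld, water allowed.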

Rattus norvegicus [17] = test: Inhibition of phospholipids level in triton treated Charles Foster rat at 100 mg/kg, po; type: functional; method in brief: as §1

Compound | inhibition in vivo at 300 µmol/kg (Syrian golden hamster [1]) | inhibition in vivo at 300 µmol/kg (Syrian golden hamster [2]) | inhibition [3] | inhibition in vivo at 300 µmol/kg (Syrian golden hamster [4]) | inhibition in vivo at 100 mg/kg (Rattus norvegicus [5]) | inhibition in vivo at 100 mg/kg (Rattus norvegicus [6]) | pEC50 [7] | inhibition in vivo at 100 mg/kg (Mus musculus [8]) | inhibition in vivo at 300 µmol/kg (Syrian golden hamster [9]) | inhibition in vivo at 100 mg/kg (Rattus norvegicus [10]) | inhibition in vivo at 100 mg/kg (Rattus norvegicus [11]) | inhibition in vivo at 300 µmol/kg (Syrian golden hamster [12]) | inhibition in vivo at 100 mg/kg (Rattus norvegicus [13]) | inhibition [14] | inhibition in vivo at 100 mg/kg (Mus musculus [15]) | inhibition in vivo at 100 mg/kg (Rattus norvegicus [16]) | inhibition in vivo at 100 mg/kg (Rattus norvegicus [17])
c1ccc(CNCCOc2ccc3ccccc3c2)cc1 | 9.5% | 10% | 31.3% | 14% | 37.6% | 31% | 6.40 | 7% | 37% | 13% | 64% | 13% | 37% | 36.2% | 11.6% | 69.5% | 34%
c1ccc(CNCCCOc2ccc3ccccc3c2)cc1 |  |  | 29.1% |  | 13.8% |  |  |  |  |  | 40.5% |  |  | 28.4% |  |  | 
COc1cccc(CNCCCOc2ccc3ccccc3c2)c1 |  |  |  |  | 1.23% | 14% |  |  |  |  | 8.3% |  | 22% |  |  |  | 22%
COc1ccc(N(C)CCCOc2ccc3ccccc3c2)cc1 |  |  | 19.3% |  | 8.2% | 11% |  |  |  |  | 14.5% |  | 15% | 22.5% |  |  | 19%
Cc1ccc(NCCOc2ccc3ccccc3c2)cc1 |  |  |  |  | 2.45% | 27% |  |  |  |  | 6.99% |  | 18% |  |  |  | 30%
Cc1ccc(NCCCCOc2ccc3ccccc3c2)cc1 |  |  |  |  | 3.21% |  |  |  |  |  | 6.9% |  |  |  |  |  | 
CCCCN(CCCOc1ccc2ccccc2c1)c1ccc(OC)cc1 |  |  | 8.4% |  | 13.5% | 15% |  |  |  |  | 4.4% |  | 17% | 8.5% |  |  | 25%
COc1ccc(NCCCOc2ccc3ccccc3c2)cc1 | 31% | 14% | 42.6% | 14% | 33.6% | 32.4% | 4.47 | 22.4% | 48% | 28.5% | 31% | 15% | 28% | 44.5% | 28.9% | 73.8% | 38%
Cc1ccc(S(=O)(=O)NC(=O)NN2CC3CCCC3C2)cc1 (stereo not given) [GLICLAZIDE] |  |  |  |  |  |  |  |  |  | 27.7% | 44.8% |  |  |  |  |  | 
CCCCCCCCNCCCOc1ccc2ccccc2c1 |  |  | 7.9% |  | 17% |  |  |  |  |  | 32% |  |  | 11.4% |  |  | 
